# Data reported in ChEMBL document CHEMBL4007470, “Discovery of a 2'-fluoro-2'-C-methyl C-nucleotide HCV polymerase inhibitor and a phosphoramidate prodrug with favorable properties” (Bioorg Med Chem Lett, 2017).
# Tests used:
# [1] = Prodrug activation in human HuH7 cells infected with HCV genotype 1b assessed as ((2R,3R,4R,5S)-5-(4-aminopyrrolo[1,2-f][1,2,4]triazin-7-yl)-4-fluoro-3-hydroxy-4-methyltetrahydrofuran-2-yl)methyl tetrahydrogen triphosphate level per million cells at 10 uM after 2 to 24 hrs by LC-MS/MS analysis; type: cell-based; conditions: huh-7, 10 µM
# Outline: (§1)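 HCV genotype 1b replicon Huh-7 cells (DMEM with glutaMAX, 10% heat-inactivated FBS, penicillin-streptomycin, G418) grown to confluency (0.88×10^6 cells/well), exposed continuously to prodrug at 10 μM for up to 24 h; washed in ice-cold saline, extracted into 70% methanol overnight, dried, resuspended in 1 mM ammonium phosphate pH 8.5; triphosphate quantified by LC-MS/MS; LLOQ 0.137 pmol/million cells; duplicate wells, single experiment.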
# [2] = Prodrug activation in human HuH7 cells infected with HCV genotype 1b assessed as ((2R,3R,4R,5S)-5-(4-aminopyrrolo[1,2-f][1,2,4]triazin-7-yl)-4-fluoro-3-hydroxy-4-methyltetrahydrofuran-2-yl)methyl tetrahydrogen diphosphate level at 10 uM after 2 to 24 hrs by LC-MS/MS analysis; type: cell-based; conditions: huh-7, 10 µM
# [3] = tested on: Hepatitis C virus; assay: Antiviral activity against HCV genotype 1b infected in human HuH7 cells by luciferase reporter gene assay; type: functional, cell-based, Hepacivirus hominis
# Outline: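 Luciferase-reporter genotype 1b subgenomic replicon in Huh-7 cells; EC50 is concentration giving 50% inhibition. Values are averages of at least three repeats.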
# [4] = Prodrug activation in human HuH7 cells infected with HCV genotype 1b assessed as ((2R,3R,4R,5S)-5-(4-aminopyrrolo[1,2-f][1,2,4]triazin-7-yl)-4-fluoro-3-hydroxy-4-methyltetrahydrofuran-2-yl)methyl tetrahydrogen monophosphate level at 10 uM after 2 to 24 hrs by LC-MS/MS analysis; type: cell-based; conditions: huh-7, 10 µM
# [5] = Prodrug activation in human HuH7 cells infected with HCV genotype 1b assessed as ((2R,3R,4R,5R)-5-(4-aminoimidazo[1,2-f][1,2,4]triazin-7-yl)-5-cyano-4-fluoro-3-hydroxy-4-methyltetrahydrofuran-2-yl)methyl tetrahydrogen triphosphate level per million cells at 10 uM after 2 hrs by LC-MS/MS analysis; type: cell-based; conditions: huh-7, 2 h; outline: as §1
# [6] = tested on: Huh-7; assay: Cytotoxicity against human HuH7 cells; type: cell-based
# [7] = Prodrug activation in human HuH7 cells infected with HCV genotype 1b assessed as ((2R,3R,4R,5R)-5-(4-aminoimidazo[1,2-f][1,2,4]triazin-7-yl)-5-cyano-4-fluoro-3-hydroxy-4-methyltetrahydrofuran-2-yl)methyl tetrahydrogen triphosphate level per million cells at 10 uM after 24 hrs by LC-MS/MS analysis; type: cell-based; conditions: huh-7, 24 h; outline: as §1
# [8] = Prodrug activation in human HuH7 cells infected with HCV genotype 1b assessed as ((2R,3R,4R,5R)-5-(4-aminoimidazo[1,2-f][1,2,4]triazin-7-yl)-5-cyano-4-fluoro-3-hydroxy-4-methyltetrahydrofuran-2-yl)methyl tetrahydrogen triphosphate level per million cells at 10 uM after 6 hrs by LC-MS/MS analysis; type: cell-based; conditions: huh-7, 6 h; outline: as §1
# [9] = tested on: Hepatitis C virus; assay: Antiviral activity against HCV genotype 1a infected in human HuH7 cells by luciferase reporter gene assay; type: functional, cell-based, Hepacivirus hominis, subtype 1a
# [10] = Half life in hamster plasma at 2 uM by LC-MS/MS analysis; type: ADME, cell-free; conditions: cricetinae
# Outline: (§2)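 Compound at 2 μM incubated in plasma at 37 °C for up to 4 h. Aliquots quenched with 9 volumes of acetonitrile containing internal standard, then centrifuged. Supernatant analysed by LC-MS/MS.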
# [11] = Fraction absorbed in Beagle dog at 5 mg/kg, po; type: ADME, organism-based, Canis lupus familiaris; conditions: in vivo, read-out: Fabs
# Outline: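 Male beagle dogs dosed orally at 5 mg/kg. Fraction absorbed determined by portal vein sampling.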
# [12] = Half life in human plasma at 2 uM by LC-MS/MS analysis; type: ADME, cell-free; outline: as §2
# [13] = tested on: Plasma; assay: Stability in rat plasma at 2 uM up to 4 hrs by LC-MS/MS analysis; type: ADME, cell-free; outline: as §2
# [14] = Half life in hamster intestinal S9 fractions at 2 uM by LC-MS/MS analysis; type: ADME, Intestine; conditions: cricetinae
# [15] = tested on: Hepatitis C virus; assay: Antiviral activity against HCV genotype 4a infected in human HuH7 cells by luciferase reporter gene assay; type: functional, cell-based, Hepacivirus hominis; conditions: Hepatitis C virus, genotype 4a, Huh-7
# [16] = Solubility of the compound in pH 7.4 solution; type: physicochemical
# Outline: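 Solubility measured at pH 7.4 using amorphous material.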
# [17] = Prodrug activation in Syrian golden hamster liver assessed as triphosphate metabolite formation at 5 mg equivalents/kg, po after 1 hr by LC-MS/MS analysis; type: ADME, organism-based, Mesocricetus auratus; conditions: in vivo
# Outline: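 Golden Syrian hamsters (groups of 12) dosed orally at 5 mg-eq/kg in EtOH/PEG400/water buffered with 50 mM pH 4 citrate. Livers harvested under isoflurane at 1 h and extracted in cold KOH/EDTA/70% MeOH with Cl-ATP. Triphosphate measured by LC/MS/MS, with endogenous ATP checked for sample stability.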
# [18] = Hepatic extraction in human liver S9 fractions at 2 uM by LC-MS/MS analysis; type: ADME; conditions: liver S9 fractions, read-out: ERH
# Outline: (§3)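 Compound at 2 μM incubated with S9 fractions at 37 °C for 90 min with NADPH and UDPGA. Quenched with aqueous acetonitrile/methanol containing internal standard and analysed by LC-MS/MS. Half-life from an exponential fit assuming first-order kinetics. Hepatic extraction predicted from half-life using the well-stirred model.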
# [19] = Hepatic extraction in hamster liver S9 fractions at 2 uM by LC-MS/MS analysis; type: ADME; conditions: cricetinae, liver S9 fractions; read-out: ERH; outline: as §3
# [20] = Permeability of the compound from basolateral to apical side in human Caco2 cells at 10 uM; type: ADME, cell-based, Caco-2; conditions: Caco-2, read-out: permeability
# Outline: (§4)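 Caco-2 permeability at 10 μM compound, measured in apical-to-basolateral and basolateral-to-apical directions.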
# [21] = Permeability of the compound from apical to basolateral side in human Caco2 cells at 10 uM; type: ADME, cell-based, Caco-2; conditions: Caco-2, read-out: permeability; outline: as §4
# [22] = Half life in human intestinal S9 fractions at 2 uM by LC-MS/MS analysis; type: ADME, Intestine; outline: as §3
# [23] = Inhibition of human RNA polymerase-2
# [24] = Prodrug activation in human HuH7 cells infected with HCV genotype 1b assessed as((2R,3R,4R,5S)-5-(4-aminopyrrolo[1,2-f][1,2,4]triazin-7-yl)-3,4-dihydroxy-4-methyltetrahydrofuran-2-yl)methyl tetrahydrogen triphosphate formation per million cells at 10 uM after 6 hrs by LC-MS/MS analysis; type: cell-based; conditions: huh-7, 6 h
# Outline: (§5)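 Huh-7 replicon cells grown in DMEM with 10% heat-inactivated FBS, penicillin-streptomycin and G418, plated to confluency (0.88×10^6 cells/well). Prodrug at 10 μM given as continuous incubation, sampled at 2, 6 and 24 h. Cells washed with ice-cold saline and extracted into 70% methanol overnight. Triphosphate quantified by LC-MS/MS (LLOQ 0.137 pmol/million cells). Duplicate wells, single experiment.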
# [25] = Prodrug activation in human HuH7 cells infected with HCV genotype 1b assessed as ((2R,3R,4R,5S)-5-(4-aminopyrrolo[1,2-f][1,2,4]triazin-7-yl)-3,4-dihydroxy-4-methyltetrahydrofuran-2-yl)methyl tetrahydrogen triphosphate formation per million cells at 10 uM after 24 hrs by LC-MS/MS analysis; type: cell-based; conditions: huh-7, 24 h; outline: as §5
# [26] = Prodrug activation in human HuH7 cells infected with HCV genotype 1b assessed as ((2R,3R,4R,5S)-5-(4-aminopyrrolo[1,2-f][1,2,4]triazin-7-yl)-3,4-dihydroxy-4-methyltetrahydrofuran-2-yl)methyl tetrahydrogen triphosphate formation per million cells at 10 uM after 2 hrs by LC-MS/MS analysis; type: cell-based; conditions: huh-7, 2 h; outline: as §5
# [27] = Hepatitis C virus, genotype 1b, Huh-7
half-life at 2 µM [12] [h],Stability [13],EC50 [15] [nM],solubility [16] [µg/mL],liver triphosphate concentration [17] [µM],hepatic extraction ratio at 2 µM [18],hepatic extraction ratio at 2 µM [19],Papp B→A at 10 µM [20] [×10⁻⁶ cm/s],Papp A→B at 10 µM [21] [×10⁻⁶ cm/s],half-life at 2 µM [22] [h],Structure (SMILES),"EC50 [3, 27] [nM]",Activity [6],other results
8.9,Unstable,380,538,1.89,0.79,0.93,9.7,2.4,> 13.2,CC(C)OC(=O)C1(NP(=O)(OC[C@H]2O[C@@H](c3cnc4c(N)ncnn34)[C@](C)(F)[C@@H]2O)Oc2ccccc2)CCC1 (stereo in doubt; 37),–,–,"EC50 [9]: 2300 nM; t1/2 ([10]; 2 µM): > 13.2 h; Fa [11]: > 70%; t1/2 ([14]; s9, 2 µM, 2 µM): 0.8 h; EC50 [3]: 18800 nM"
2.58,Unstable,1100,657,1.29,0.65,0.86,17.6,4.2,> 13.2,CC(C)OC(=O)C(C)(C)NP(=O)(OC[C@H]1O[C@@H](c2ccc3c(N)ncnn23)[C@](C)(F)[C@@H]1O)Oc1ccccc1 (some centres undefined),41800,–,"EC50 ([9]; Hepatitis C virus, subtype 1a, Huh-7): 5000 nM; half-life at 2 µM [10]: 2.07 h; half-life at 2 µM ([14]; intestinal S9 fractions): 1.77 h"

# The next lines start with the molecule.
Structure (SMILES),half-life at 2 µM [12] [h],Stability [13],EC50 [15] [nM],solubility [16] [µg/mL],liver triphosphate concentration [17] [µM],hepatic extraction ratio at 2 µM [18],hepatic extraction ratio at 2 µM [19],Papp B→A at 10 µM [20] [×10⁻⁶ cm/s],Papp A→B at 10 µM [21] [×10⁻⁶ cm/s],half-life at 2 µM [22] [h],"EC50 [3, 27] [nM]",Activity [6],other results
CCOC(=O)[C@H](C)NP(=O)(OC[C@H]1O[C@@H](c2ccc3c(N)ncnn23)[C@](C)(F)[C@@H]1O)Oc1ccccc1 (some centres undefined),–,–,–,–,–,–,–,–,–,–,> 89000,–,Drug metabolism [1]: < 0.137 pmol; Drug metabolism [2]: Metabolite_Notdetected; Drug metabolism [4]: Metabolite_Detected
CCOC(=O)[C@H](C)NP(=O)(OC[C@H]1O[C@@](C#N)(c2ccc3c(N)ncnn23)[C@](C)(F)[C@@H]1O)Oc1ccccc1 (some centres undefined),–,–,–,–,–,–,–,–,–,–,3240,Non-Toxic,Drug metabolism [5]: 1.6 pmol; Drug metabolism [7]: 3.3 pmol; Drug metabolism [8]: 5.8 pmol
CC[C@H](C)[C@@H]1NC(=O)CNC(=O)[C@@H]2Cc3c([nH]c4cc(O)ccc34)[S+]([O-])C[C@@H](NC(=O)CNC1=O)C(=O)N[C@@H](CC(N)=O)C(=O)N1C[C@H](O)C[C@H]1C(=O)NC([C@@H](C)[C@@H](O)CO)C(=O)N2 (some centres undefined),–,–,–,–,–,–,–,–,–,–,–,–,IC50 [23]: 2.4 nM
CCOC(=O)[C@H](C)N[P@@](=O)(O)OC[C@H]1O[C@@](C#N)(c2ccc3c(N)ncnn23)[C@](C)(O)[C@@H]1O,–,–,–,–,–,–,–,–,–,–,1450,Non-Toxic,Drug metabolism [24]: 117 pmol; Drug metabolism [25]: 83 pmol; Drug metabolism [26]: 26 pmol
